Measurements published in ChEMBL document CHEMBL3098117, “Identification and optimization of an aminoalcohol-carbazole series with antimalarial properties” (ACS Med Chem Lett, 2013).
Calls of active or inactive are those of the source. No cut-off for these calls is given here.

Assays:
[1] = test system: Salmonella typhimurium; test: Mutagenic activity in Salmonella typhimurium by Ames test under metabolic conditions; format: toxicity, organism-based; settings: salmonella enterica subsp. enterica serovar typhimurium
[2] = Genotoxicity in micronucleus (unknown origin) under metabolic conditions; format: ADME
[3] = biological target: T1, Potassium/sodium hyperpolarization-activated cyclic nucleotide-gated channel 4 (Homo sapiens) (UniProt Q9Y3Q4); test: Inhibition of human HCN4 channel
T1 sequence (whole entry): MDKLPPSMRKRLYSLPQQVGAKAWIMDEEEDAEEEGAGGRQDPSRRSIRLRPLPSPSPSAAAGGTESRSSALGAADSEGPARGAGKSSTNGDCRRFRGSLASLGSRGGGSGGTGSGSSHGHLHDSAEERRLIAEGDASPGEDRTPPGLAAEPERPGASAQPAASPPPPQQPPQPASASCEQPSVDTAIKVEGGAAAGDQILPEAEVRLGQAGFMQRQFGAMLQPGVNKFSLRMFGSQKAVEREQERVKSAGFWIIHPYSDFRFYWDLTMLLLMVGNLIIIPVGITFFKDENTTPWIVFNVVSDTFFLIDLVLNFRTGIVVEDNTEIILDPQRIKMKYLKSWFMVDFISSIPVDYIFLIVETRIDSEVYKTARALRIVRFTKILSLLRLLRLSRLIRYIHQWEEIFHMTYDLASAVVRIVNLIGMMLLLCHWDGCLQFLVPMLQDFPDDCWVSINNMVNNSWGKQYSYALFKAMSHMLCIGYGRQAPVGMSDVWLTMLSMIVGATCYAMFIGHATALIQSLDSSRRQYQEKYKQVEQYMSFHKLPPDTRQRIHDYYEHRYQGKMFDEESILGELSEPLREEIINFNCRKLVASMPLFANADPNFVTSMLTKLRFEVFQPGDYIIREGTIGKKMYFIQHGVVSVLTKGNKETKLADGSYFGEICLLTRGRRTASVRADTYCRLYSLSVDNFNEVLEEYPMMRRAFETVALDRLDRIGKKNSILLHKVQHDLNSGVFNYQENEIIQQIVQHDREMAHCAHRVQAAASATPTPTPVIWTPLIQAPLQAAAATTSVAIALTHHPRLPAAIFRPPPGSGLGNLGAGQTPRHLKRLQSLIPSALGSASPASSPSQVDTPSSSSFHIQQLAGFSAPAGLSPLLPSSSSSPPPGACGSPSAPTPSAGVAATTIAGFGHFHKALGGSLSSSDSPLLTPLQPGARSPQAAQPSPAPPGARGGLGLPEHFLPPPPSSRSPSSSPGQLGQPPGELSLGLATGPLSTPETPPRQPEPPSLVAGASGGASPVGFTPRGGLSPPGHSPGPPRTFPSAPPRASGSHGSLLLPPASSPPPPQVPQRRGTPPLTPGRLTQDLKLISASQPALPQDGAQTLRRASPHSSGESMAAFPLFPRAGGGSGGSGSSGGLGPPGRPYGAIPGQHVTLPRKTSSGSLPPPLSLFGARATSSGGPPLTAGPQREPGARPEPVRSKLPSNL

[4] = Volume of distribution at steady state in NMRI mouse at 1 mg/kg, iv by LC-MS/MS analysis; format: ADME, organism-based; parameters: dose 1 mg/kg, route intravenous; settings: in vivo, read-out: Vdss
[5] = Oral bioavailability in NMRI mouse at 5 mg/kg by LC-MS/MS analysis; format: ADME, organism-based; settings: in vivo
[6] = test system: Plasmodium berghei; test: Antimalarial activity against Plasmodium berghei ANKA expressing GFP infected in po dosed NMRI mouse assessed as reduction in parasitemia administered qd for 4 days measured at 24 hrs after last dose; format: functional
Procedure, shortened: (§1)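 P. berghei-infected mice dosed orally once daily on days 0–3, first dose 4 h postinfection, at 3, 10, 30 and 100 mg/kg/day. Red blood cell parasitemia and plasma exposure measured on day 4, 24 h after last dose; ED50 derived from dose-response; survival then monitored for 26 further days as mean survival days.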

[7] = biological target: T2, A-type voltage-gated potassium channel KCND3 (Homo sapiens, UniProt Q9UK17); test: Inhibition of Kv4.3 channel (unknown origin)
T2 sequence (Q9UK17 whole entry): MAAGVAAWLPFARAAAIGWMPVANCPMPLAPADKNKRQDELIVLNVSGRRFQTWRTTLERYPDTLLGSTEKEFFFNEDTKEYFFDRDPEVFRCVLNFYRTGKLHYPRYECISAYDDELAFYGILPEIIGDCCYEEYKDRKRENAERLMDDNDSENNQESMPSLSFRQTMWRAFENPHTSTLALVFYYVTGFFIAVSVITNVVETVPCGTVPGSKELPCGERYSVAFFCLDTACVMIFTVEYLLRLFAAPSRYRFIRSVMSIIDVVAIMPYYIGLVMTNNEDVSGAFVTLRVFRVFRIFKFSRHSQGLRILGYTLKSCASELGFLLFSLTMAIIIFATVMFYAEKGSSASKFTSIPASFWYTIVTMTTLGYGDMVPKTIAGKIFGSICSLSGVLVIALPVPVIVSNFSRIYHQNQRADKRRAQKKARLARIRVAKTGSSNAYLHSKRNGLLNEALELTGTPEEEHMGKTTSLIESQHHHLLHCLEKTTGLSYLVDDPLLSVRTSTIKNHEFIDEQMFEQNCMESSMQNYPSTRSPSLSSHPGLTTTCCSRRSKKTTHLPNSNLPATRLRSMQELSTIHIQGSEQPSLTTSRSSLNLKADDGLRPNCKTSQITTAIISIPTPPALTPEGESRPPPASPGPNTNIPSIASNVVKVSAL

[8] = test system: Plasmodium falciparum; test: Antimalarial activity against Plasmodium falciparum K1 infected in human RBC after 72 hrs by hypoxanthine incorporation assay in presence of serum albumin; format: functional, organism-based; settings: K1, 72 h
Procedure, shortened: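 Mixture of drug, human red blood cells and P. falciparum incubated 3 days (72 h) with serum albumin present; growth read as hypoxanthine incorporation.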

[9] = test system: Plasmodium falciparum; test: Antimalarial activity against chloroquine, pyrimethamine, cycloguanil-resistant Plasmodium falciparum 7G8; format: functional, organism-based
[10] = test system: Plasmodium berghei; test: Antimalarial activity against Plasmodium berghei ANKA expressing GFP infected in NMRI mouse assessed as increase in mouse survival at 30 mg/kg/day, po qd for 4 days measured at 24 hrs after last dose; format: functional, organism-based; procedure, shortened: as §1
[11] = test system: Plasmodium falciparum; test: Antimalarial activity against mefloquine-resistant Plasmodium falciparum TM91C235; format: functional, organism-based

OC(CNC1CCCCC1)Cn1c2ccc(Br)cc2c2cc(Br)ccc21 (racemic)
Activity [1]: Non-toxic | Activity [2]: Non-toxic | inhibition [3]: inactive | Vd [4]: 13 L/kg | bioavailability [5]: 50% | Activity [6]: Dose dependent effect | ED50 [6]: 11.4 mg/kg/day | inhibition (INH) [7]: Not Active | IC50 [8]: 9 nM | Activity [9]: Active | Activity [10]: Active | Activity [11]: Active
